In brackets after ≈: the same amount, converted by molar mass. Activity calls are given as the source filed them. The calls are words filed in the database; no cut-off is given here.
Tests used:
Staphylococcus aureus [1] = assay: Antibacterial activity against Methicillin-resistant Staphylococcus aureus ATCC 33591 assessed as bacterial growth inhibition incubated for 20 to 24 hrs by microbroth serial dilution assay; format: functional; conditions: time 20-24 hrs
Staphylococcus aureus [2] = assay: Antibacterial activity against Methicillin-resistant Staphylococcus aureus ATCC 43300 assessed as bacterial growth inhibition incubated for 20 to 24 hrs by microbroth serial dilution assay; format: functional; conditions: time 20-24 hrs
[3] = test system: Staphylococcus epidermidis; assay: Antibacterial activity against Methicillin-resistant Staphylococcus epidermidis ATCC 51625 assessed as bacterial growth inhibition incubated for 20 to 24 hrs by microbroth serial dilution assay; format: functional; conditions: time 20-24 hrs
[4] = test system: Staphylococcus epidermidis; assay: Antibacterial activity against Methicillin-sensitive Staphylococcus epidermidis ATCC 12228 assessed as bacterial growth inhibition incubated for 20 to 24 hrs by microbroth serial dilution assay; format: functional; conditions: time 20-24 hrs
Staphylococcus aureus [5] = assay: Antibacterial activity against Staphylococcus aureus ATCC 25923 assessed as bacterial growth inhibition incubated for 20 to 24 hrs by microbroth serial dilution assay; format: functional; conditions: time 20-24 hrs
[6] = test system: Staphylococcus epidermidis; assay: Selectivity ratio of MBC for antibacterial activity against Methicillin-resistant Staphylococcus epidermidis ATCC 51625 to MIC for antibacterial activity against Methicillin-resistant Staphylococcus epidermidis ATCC 51625; format: functional
[7] = test system: Staphylococcus epidermidis; assay: Selectivity ratio of MBC for antibacterial activity against Methicillin-sensitive Staphylococcus epidermidis […] to MIC for antibacterial activity against Methicillin-sensitive Staphylococcus epidermidis […]; format: functional
Staphylococcus aureus [8] = assay: Selectivity ratio of MBC for antibacterial activity against Staphylococcus aureus to MIC for antibacterial activity against Staphylococcus aureus; format: functional
Staphylococcus aureus [9] = assay: Antibacterial activity against Methicillin-sensitive Staphylococcus aureus ATCC 29213 assessed as bacterial growth inhibition incubated for 20 to 24 hrs by microbroth serial dilution assay
Staphylococcus aureus [10] = assay: Selectivity ratio of MBC for antibacterial activity against Methicillin-sensitive Staphylococcus aureus ATCC 29213 to MIC for antibacterial activity against Methicillin-sensitive Staphylococcus aureus ATCC 29213
Staphylococcus aureus [11] = assay: Selectivity ratio of MBC for antibacterial activity against Methicillin-resistant Staphylococcus aureus ATCC 33591 to MIC for antibacterial activity against Methicillin-resistant Staphylococcus aureus ATCC 33591; format: functional
Staphylococcus aureus [12] = assay: Selectivity ratio of MBC for antibacterial activity against Methicillin-resistant Staphylococcus aureus ATCC 43300 to MIC for antibacterial activity against Methicillin-resistant Staphylococcus aureus ATCC 43300; format: functional
Staphylococcus aureus [13] = assay: Antibacterial activity against Methicillin-resistant Staphylococcus aureus ATCC 33591 assessed as bacterial growth inhibition at 1 to 2 times MIC measured upto 24 hrs by time kill assay; format: functional, organism-based
Outline: (§1)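 MRSA ATCC 33591 time-kill curves at 1×, 2× and 4× MIC, with a tiamulin positive control and an untreated growth control. Viable counts were taken as CFU·mL⁻¹ at time points through incubation, including 2, 8 and 12 h.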

Staphylococcus aureus [14] = assay: Antibacterial activity against Methicillin-resistant Staphylococcus aureus ATCC 33591 assessed as bacterial colony inhibition at 1 to 2 times MIC measured upto 24 hrs by time kill assay; format: functional, organism-based; outline: as §1
Staphylococcus aureus [15] = assay: Antibacterial activity against Methicillin-resistant Staphylococcus aureus ATCC 33591 assessed as bacterial bactericidal effect at 1 to 2 times MIC measured upto 24 hrs by time kill assay; format: functional, organism-based; outline: as §1
Staphylococcus aureus [16] = assay: In vivo Antibacterial activity against Methicillin-resistant Staphylococcus aureus in ICR mouse thigh infection model assessed as reduction in bacterial load at 40 mg/kg, IP by […]; format: functional

| SMILES | MIC (Staphylococcus aureus [1]) | MIC (Staphylococcus aureus [2]) | MIC [3] | MIC [4] | MIC (Staphylococcus aureus [5]) | Ratio [6] | Ratio [7] | Ratio (Staphylococcus aureus [8]) | MIC (Staphylococcus aureus [9]) | Ratio (Staphylococcus aureus [10]) | Ratio (Staphylococcus aureus [11]) | Ratio (Staphylococcus aureus [12]) | Activity (Staphylococcus aureus [13]) | Activity (Staphylococcus aureus [14]) | Activity (Staphylococcus aureus [15]) | Activity (Staphylococcus aureus [16]) |
| --- | --- | --- | --- | --- | --- | --- | --- | --- | --- | --- | --- | --- | --- | --- | --- | --- |
| C=C[C@]1(C)C[C@@H](OC(=O)CSc2nc(N)nc3c2ncn3C(=O)Nc2ccc(F)cc2)[C@@]2(C)C3C(=O)CC[C@@]3(CC[C@H]2C)[C@@H](C)[C@@H]1O (some centres undefined) | 0.125 µg/mL (≈ 0.188 µM) | 0.125 µg/mL (≈ 0.188 µM) | 0.125 µg/mL (≈ 0.188 µM) | 0.0156 µg/mL (≈ 0.0235 µM) | 0.125 µg/mL (≈ 0.188 µM) | 4 | >4 | >4 | 0.25 µg/mL (≈ 0.376 µM) | 2 | – | – | – | – | – | – |
| C=C[C@]1(C)C[C@@H](OC(=O)CSc2nc(NC(=O)CN3CCCC3)nc3[nH]cnc23)[C@@]2(C)C3C(=O)CC[C@@]3(CC[C@H]2C)[C@@H](C)[C@@H]1O (some centres undefined) | 2 µg/mL (≈ 3.13 µM) | 1 µg/mL (≈ 1.57 µM) | 1 µg/mL (≈ 1.57 µM) | 2 µg/mL (≈ 3.13 µM) | 2 µg/mL (≈ 3.13 µM) | 4 | >4 | >4 | 2 µg/mL (≈ 3.13 µM) | 4 | 4 | – | – | – | – | – |
| C=C[C@]1(C)C[C@@H](OC(=O)CSc2nc(N)nc3[nH]cnc23)[C@@]2(C)C3C(=O)CC[C@@]3(CC[C@H]2C)[C@@H](C)[C@@H]1O (some centres undefined) | 0.125 µg/mL (≈ 0.237 µM) | 0.125 µg/mL (≈ 0.237 µM) | 0.125 µg/mL (≈ 0.237 µM) | 0.125 µg/mL (≈ 0.237 µM) | 0.25 µg/mL (≈ 0.474 µM) | 2 | >4 | >4 | 0.125 µg/mL (≈ 0.237 µM) | – | 4 | – | – | – | – | – |
| C=C[C@]1(C)C[C@@H](OC(=O)CSC(C)(C)CNC(=O)[C@H](N)C(C)C)[C@]2(C)[C@H](C)CC[C@]3(CCC(=O)[C@H]32)[C@@H](C)[C@@H]1O [VALNEMULIN] | 0.25 µg/mL (≈ 0.443 µM) | 0.125 µg/mL (≈ 0.221 µM) | 0.125 µg/mL (≈ 0.221 µM) | 2 µg/mL (≈ 3.54 µM) | 0.25 µg/mL (≈ 0.443 µM) | – | >4 | 1 | 0.125 µg/mL (≈ 0.221 µM) | >4 | – | 4 | – | – | – | – |
| C=C[C@]1(C)C[C@@H](OC(=O)CSc2nc(NC(=O)CN3CCOCC3)nc3[nH]cnc23)[C@@]2(C)C3C(=O)CC[C@@]3(CC[C@H]2C)[C@@H](C)[C@@H]1O (some centres undefined) | 1 µg/mL (≈ 1.53 µM) | 1 µg/mL (≈ 1.53 µM) | 0.125 µg/mL (≈ 0.191 µM) | 0.0156 µg/mL (≈ 0.0238 µM) | 0.5 µg/mL (≈ 0.764 µM) | – | >4 | – | 1 µg/mL (≈ 1.53 µM) | >4 | >4 | >4 | – | – | – | – |
| C=C[C@]1(C)C[C@@H](OC(=O)CSc2nc(N)nc3c2ncn3C(=O)NCc2cccc(OC)c2)[C@@]2(C)C3C(=O)CC[C@@]3(CC[C@H]2C)[C@@H](C)[C@@H]1O (some centres undefined) | 0.125 µg/mL (≈ 0.181 µM) | 0.125 µg/mL (≈ 0.181 µM) | 0.0625 µg/mL (≈ 0.0905 µM) | 0.0156 µg/mL (≈ 0.0226 µM) | 0.125 µg/mL (≈ 0.181 µM) | 2 | >4 | >4 | 0.0625 µg/mL (≈ 0.0905 µM) | 4 | 4 | – | – | – | – | – |
| C=C[C@]1(C)C[C@@H](OC(=O)CSc2nc(N)nc3c2ncn3C(=O)OCC)[C@@]2(C)C3C(=O)CC[C@@]3(CC[C@H]2C)[C@@H](C)[C@@H]1O (some centres undefined) | 0.25 µg/mL (≈ 0.417 µM) | 0.125 µg/mL (≈ 0.208 µM) | 0.25 µg/mL (≈ 0.417 µM) | < 0.0078 µg/mL | 0.25 µg/mL (≈ 0.417 µM) | – | >4 | 4 | 0.125 µg/mL (≈ 0.208 µM) | >4 | – | >4 | – | – | – | – |
| C=C[C@]1(C)C[C@@H](OC(=O)CSCCN(CC)CC)[C@]2(C)[C@H](C)CC[C@]3(CCC(=O)[C@H]32)[C@@H](C)[C@@H]1O [TIAMULIN] | 1 µg/mL (≈ 2.03 µM) | 2 µg/mL (≈ 4.05 µM) | 1 µg/mL (≈ 2.03 µM) | 0.5 µg/mL (≈ 1.01 µM) | 2 µg/mL (≈ 4.05 µM) | – | >4 | 4 | 1 µg/mL (≈ 2.03 µM) | >4 | – | – | Active | Active | inactive | 1 10^7CFU/g |
| C=C[C@]1(C)C[C@@H](OC(=O)CSc2nc(N)nc3c2ncn3C(=O)Nc2cccc(C(F)(F)F)c2)[C@@]2(C)C3C(=O)CC[C@@]3(CC[C@H]2C)[C@@H](C)[C@@H]1O (some centres undefined) | 0.25 µg/mL (≈ 0.35 µM) | 0.25 µg/mL (≈ 0.35 µM) | 0.125 µg/mL (≈ 0.175 µM) | 0.0156 µg/mL (≈ 0.0218 µM) | 0.25 µg/mL (≈ 0.35 µM) | 4 | >4 | >4 | 0.125 µg/mL (≈ 0.175 µM) | – | – | – | – | – | – | – |
